High-throughput results from PubChem.
bCat nuc transl = beta-catenin nuclear translocation modulation | actives 0.3% (n = 190,000) | AID 1665 | nuclear translocation activity, % at 5 µM | HeLa beta-catenin nuclear translocation, immunofluorescence imaging;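 active = nuclear translocation activity above 50% at 5 µM, with a well cell count of 50 or more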;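 note: per-cell ratio of nuclear to cytoplasmic median beta-catenin stain intensity; plate controls were DMSO negative control for no effect and GSK-3 inhibitor IX positive control for full effect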
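Signal – beta-catenin immunofluorescence imaging with DAPI · Test system – human HeLa cell line · Dosing – 5 µM primary single dose, 0.1% DMSO, 0.02–20 µM confirmation series · Measure – % activation, nuclear-to-cytoplasmic median beta-catenin signal ratio per cell · Incubation – 24 h compound exposure at 37°C, 5% CO2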
MT stabilize HCS = microtubule stabilizers in HeLa cells. HeLa tubulin immunostaining HCS, 24 h; share of cells brighter than vehicle mean+2SD. % tubulin-high responders, % at 10 µM. actives 0.83% (n = 200,000). AID 2205;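 active = plate Z-score above 3 for both tubulin-high and condensed-nucleus cell shares, with cell loss under 80%, at 10 µM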;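 note: anti alpha tubulin signal scored within the nucleus-defined area of each cell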
KCC2 mod = modulators of human KCC2 chloride dependent transport; Q9H2X9; KCC2 cells, thallium flux FluoZin-2 fluorescence; B-score of Tl+ flux slope (higher = more flux/activation; lower = inhibition) at 10 µM; actives 2.2% (n = 190,000); AID 1456;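 active = thallium flux slope and its plate-corrected score both differing from the plate sample mean at a set confidence after two filtering rounds, in either direction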;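 note: slope of fluorescence scaled to starting intensity during 10 to 20 s after thallium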
Pf gametocyte = inhibitors of late stage P. falciparum gametocyte viability; actives 0.065% (n = 150,000); P. falciparum stage V gametocytes, ATP luminescence, 24 h; inhibition, % at 10.9 µM;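 active = inhibition above the mean plus 3 SD of compounds within the control limits, set per campaign, cut at about 38% in these data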;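 note: 0% = DMSO wells and 100% = medium only without gametocytes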
WT yeast gro inh = growth inhibition of WT yeast, mitochondrial fusion screen | mitochondrial fusion phenotypic screen, WT strain | inhibition, % at 10 µM | actives 2.1% (n = 190,000); in the data active = inhibition above about 58%; tested in S. cerevisiae
* marks the source's active call; other numbers are inactive results; . = no result given. Shown are actives, neighbours in structure and some others; about 4% of the full set was active somewhere.

SMILES	bCat nuc transl	MT stabilize HCS	KCC2 mod	Pf gametocyte	WT yeast gro inh
COC(=O)c1cccc(C23CC4(C2)[C@H](CN(Cc2ccc(C(F)(F)F)cc2)[C@@H]4c2ccccc2)C3c2ccc(C(F)(F)F)cc2)c1 (stereo not given in full)	0	.	-0.15	7	.
Cc1cccc(NC(=S)NC2CCCCC2)n1	1	6	0.58	.	68*
CCc1ccc(N(CC)C(=O)c2ccc3c(Cl)c4c(nc3c2)CCC4)cc1	-1	4	-1	.	91*
COc1ccccc1NC(=S)NC1CCCCCC1	1	5	0.29	-35	59*
O=C(C1=C[C@@H](c2csc3ccccc23)C[C@@H](OCc2ccc(CO)cc2)O1)N1CCN(Cc2ccc3c(c2)OCO3)CC1	49	22*	-0.35	5	-6
CCCC1CCC(c2nc(-c3cccnc3)no2)CC1 (stereo not given)	-4	1	1.6	16	31
CCOC(=O)c1[nH]ncc1CN1CCC(Cc2cccc(OC)c2)(C(=O)OCC)CC1	-1	.	0.45	-35	.
Cc1ccc(C(=O)NNC(=S)NC(=O)c2ccco2)cc1	0	8	55*	-6	66
CC(C)=C1C2CCC1C1C(=O)N(c3nccs3)C(=O)C21 (stereo not given)	-2	4	1.3	1	4
Cc1ccc(C2c3c(oc4ccc(Cl)cc4c3=O)C(=O)N2CCCN2CCOCC2)o1 (stereo not given)	0	4	6.6*	.	-1
O=C(Oc1coc(CSc2nnc(NC(=O)C3CC3)s2)cc1=O)c1c(F)cccc1F	.	4	-1.2	-12	2
Cc1cccc(NC(=O)N(Cc2nc3ccccc3c(=O)[nH]2)C2CCCC2)c1	0	3	.	-4	78*
Cc1ccc2c(c1)nnn2C1CCN(CC(=O)NNC(=O)c2ccco2)CC1	-2	6	-0.23	-4	-8
CC1(C)NC(=O)N(CC(=O)OCC(=O)Nc2cc(S(=O)(=O)N3CCCCC3)ccc2Cl)C1=O	.	3	0.24	.	2
Cc1ccc(C(=C2C3C=CC2C2C(=O)NC(=O)C32)c2ccc(C)cc2)cc1 (stereo not given)	.	4	0.49	.	83*
CCOc1cccc2cc(-c3cn4cc(C)ccc4n3)c(=O)oc12	2	42*	1.5	.	8
O=C(Nc1ccc(N2CCOCC2)c(Cl)c1)c1ccccc1F	0	1	1.1	.	5
CCOC(=O)C1CCN(C(c2cccnc2)c2c(NC(=O)c3ccco3)sc(C)c2C)CC1 (stereo not given)	-2	6	.	-1	42
Cc1ccc(S(=O)(=O)Nc2ccc(N=Nc3ccc(O)cc3)cc2)cc1	0	3	0.019	.	71*
Cc1ccc(Oc2ccc(S(=O)(=O)N3CCOCC3)cc2C(N)=O)c(-n2nc3ccccc3n2)c1	0	27*	.	11	2
COCCCn1cc(C(=O)c2ccccc2OCC(=O)Nc2cccc(F)c2)cc(C#N)c1=O	1	3	-0.26	-1	-9
Brc1ccccc1-c1nnc2sc(-c3ccc4c(c3)OCCO4)nn12	.	38*	-1.6	.	29
O=c1c2ccccc2nc(-c2ccccc2)n1O	.	.	.	-11	.
Cc1ccc(-c2nc3cc(NS(=O)(=O)c4ccc(C)cc4)ccc3o2)cc1	.	1	1	.	73*
O=C(CN1C(=O)CCC1=O)NNc1ccc2ccccc2c1	0	1	-0.36	-18	71*
SMILES	bCat nuc transl	MT stabilize HCS	KCC2 mod	Pf gametocyte	WT yeast gro inh
COCCNC(=O)NC12CC3(C)CC(C)(CC(C)(C3)C1)C2	-2	2	-0.051	-26	8
COc1ccc(C(=O)N(Cc2ccccc2)Cc2cc3cc4c(cc3[nH]c2=O)OCCO4)cc1	-2	36*	.	-19	-8
C=CC[n+]1c(-c2ccc(Cl)cc2Cl)csc1Nc1c(C)n(C)n(-c2ccccc2)c1=O	3	4	-0.67	.	24
C=C(c1ccc(OC)cc1)c1ccc(OC)cc1	88*	6	-1.1	.	7
C/C(=N\NC(=S)NC1CCCCC1)c1ccc(OC(F)F)cc1OC(F)F	2	1	0.26	.	66*
Cc1cc(Br)c(Cl)cc1NC(=O)CN1C(=O)C2C3CC(c4ccccc4)C(C3)C2C1=O (stereo not given)	.	4	0.11	.	70*
Nc1nnn(CC(=O)N/N=C/C=C/c2ccccc2)n1	0	.	0.75	-32	.
O=C(N/N=C/c1cccs1)C1CC(=O)N(c2ccccc2)C1 (stereo not given)	8	1	0.074	.	-21
COc1ccc(-n2c(=O)c(CCC(=O)N(C)Cc3ccccc3C)nc3ccccc32)cc1	-2	5	-0.79	-17	35
CN(C)NC(=S)NC(=O)C12CC3CC(CC(C3)C1)C2	-2	4	0.26	7	47
Cc1nnc(Sc2nc3c(c(=O)n(C)c(=O)n3C)n2Cc2ccc(Cl)cc2)s1	0	4	-0.73	-8	-13
Cc1nc(/C=C\C(=O)O)c2cc(C)oc2n1	0	5	0.044	.	-9
